The inhibition is how much of the control response was suppressed.

The values below come from ChEMBL document CHEMBL1126644, “Structure-activity relationships in the trans-hexahydroindolo[4,3-ab]phenanthridine ("benzergoline") series. 2. Resolution, absolute configuration, and dopaminergic activity of the selective D1 agonist CY 208-243 and its implication for an "extended rotamer-based dopamine receptor model"” (1993).

Assay [1] is filed under the species Rattus norvegicus. The experiment in a line: Tested in vitro for percent maximal inhibition in rat striatal slices (% of control) expressed as change of S2/S1 versus control at 1 uM.
Another assay is filed under the species Bos taurus. Briefly: In vitro percent maximal stimulation relative to dopamine (125 uM) in bovine retina. It is filed as functional. The method, boiled down: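 Bovine retina adenylate cyclase stimulation, expressed as a percentage of the maximal effect produced by 125 μM dopamine.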
Assay [2] is described as follows: In vitro potency against adenylate cyclase in bovine retina. It is filed as tissue-based. An outline of the steps:
(§1)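 Dopamine-sensitive adenylate cyclase assay on bovine retina tissue. Values are means of two to six independent experiments, each run in triplicate.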

For assay [3], the species on record is Rattus norvegicus. The experiment in a line: Tested in vitro for percent maximal inhibition in rat striatal slices (% of control) expressed as change of S2/S1 versus control at 1 uM. The source holds these as a separate data set.
Assay [4] is filed under the species Rattus norvegicus. Briefly: In vitro potency in rat striatal slices by electrically evoked acetylcholine release. It is filed as functional.
Assay [5] is described as follows: Compound was evaluated for in vitro potency against adenylate cyclase in bovine retina. It is filed as tissue-based. The method, boiled down:
as §1

As to `CN1Cc2ccccc2[C@@H]2c3cccc4[nH]cc(c34)C[C@H]21` (racemic) [listing 1 of 2 here], the inhibition at 1 µM in the assay filed under Rattus norvegicus [1] was 0%. Further, the “Relative to DA” value in the assay filed under Bos taurus is reported as 57%.

As to `CN1Cc2ccccc2[C@@H]2c3cccc4[nH]cc(c34)C[C@H]21` (stereo in doubt) [listing 1 of 2 here], in the assay filed under Bos taurus, the “Relative to DA” value was 68%.

As to `Oc1ccc([C@@H]2CNCc3ccccc32)cc1O`, in assay [2], the pD2 came out at 6. Besides, the inhibition at 1 µM in the assay listed under Rattus norvegicus [3] amounted to 0%. In addition, the “Relative to DA” value in the assay filed under Bos taurus was 86%.

On to `CN1CCC[C@@H]2c3cccc4[nH]cc(c34)C[C@H]21`, for which the results for the pD2 (in assay [2]; in the assay listed under Rattus norvegicus [4]) were 5.2 and 7.5, respectively. Also, in the assay listed under Rattus norvegicus [3], testing at 1 µM gave an inhibition of 30%. Moreover, in the assay listed under Bos taurus, the “Relative to DA” value was 24%.

For `CN1Cc2ccccc2[C@@H]2c3cccc4[nH]cc(c34)C[C@H]21` (racemic) [listing 2 of 2 here], the pD2 in assay [2] was 6.1.

Take `CN1CCC[C@@H]2Cc3c(O)cccc3C[C@H]21`: the pD2 in assay [2] stood at 6.15; in the assay filed under Rattus norvegicus [4] it was 7.3. This compound displayed an inhibition at 1 µM in the assay filed under Rattus norvegicus [3] of 62%. Also, the “Relative to DA” value in the assay filed under Bos taurus is listed as 14%.

In assay [5], `CN1Cc2ccccc2[C@@H]2c3cccc4[nH]cc(c34)C[C@H]21` (stereo in doubt) [listing 2 of 2 here] showed a pD2 of 6.9.

Turning to `Oc1cc2c(cc1O)C(c1ccccc1)CNCC2` (centres undefined) [SKF-38393], the pD2 in assay [2] is 6.6. In the assay filed under Rattus norvegicus [3], this compound showed an inhibition at 1 µM of 0%. Besides, the “Relative to DA” value in the assay filed under Bos taurus is 58%.

With `CN1CCc2cccc3c2[C@H]1Cc1ccc(O)c(O)c1-3` [APOMORPHINE], the pD2 worked out at 6.2 in assay [2] and 7.5 in the assay listed under Rattus norvegicus [4]. This compound displayed an inhibition at 1 µM in the assay listed under Rattus norvegicus [3] of 85%. For the same compound, the “Relative to DA” value in the assay listed under Bos taurus stood at 38%.

In the case of `CN1Cc2ccccc2[C@@H]2c3cccc4[nH]cc(c34)C[C@H]21` (stereo in doubt; (+)-1), in the assay filed under Bos taurus, the “Relative to DA” value was found to be 0%.
